For test [1], the system named is Mus musculus. As to the kind of experiment: Analgesic activity in cerulein-induced mouse model of acute pancreatitis assessed as reduction in pancreatic necrosis at 10 mg/kg, ip administered at 2 hrs interval for 10 hrs starting from post-first cerulein challenge and measured 12 hrs post-first cerulein challenge by H and E staining based histopathological analysis. It is filed as functional, organism-based. In short, it runs like this: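 Cerulein pancreatitis: 7 hourly i.p. injections of 50 µg/kg; 10 mg/kg compound i.p. at 2, 4, 6, 8 and 10 h. Mice killed at 12 h and pancreas harvested for MPO activity and H&E histology. Ten random fields per slide scored blind by two observers for edema, inflammatory infiltration and acinar necrosis; n = 6.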

The subject of test [2] is Mus musculus. As to the kind of experiment: Analgesic activity in cerulein-induced mouse model of acute pancreatitis assessed as reduction in mechanical allodynia at 10 mg/kg, ip administered at 2 hrs interval for 10 hrs starting from post-first cerulein challenge and measured 0.5 hrs post-last cerulein challenge by von frey test. The test is classed as functional, organism-based. The procedure, abridged: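 Acute pancreatitis induced by 7 hourly i.p. injections of cerulein (50 µg/kg in ice-cold PBS); controls received PBS. Compound 10 mg/kg i.p. or vehicle at 2, 4, 6, 8 and 10 h. Von Frey testing (ascending filaments) started 0.5 h after the last cerulein injection.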

Test [3] deals with Mus musculus. The experiment in a line: Analgesic activity in mouse model of spared nerve injury assessed as reduction in cold hyperalgesia at 5 mg/kg, ip measured at 7 days interval for up to 21 days post spared nerve injury by cold plantar test. It is filed as functional, organism-based. The procedure, abridged:
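SNI mice acclimated 3 days on a 6 mm glass plate; compound 5 mg/kg i.p. A dry-ice-packed syringe was applied to the centre of the left hindpaw. Withdrawal latency timed by stopwatch, cut-off 30 s; n = 8–10.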

Test [4] concerns the target T1, Potassium channel subfamily K member 2 (Rattus norvegicus) (UniProt Q920B6).
T1 sequence (whole entry): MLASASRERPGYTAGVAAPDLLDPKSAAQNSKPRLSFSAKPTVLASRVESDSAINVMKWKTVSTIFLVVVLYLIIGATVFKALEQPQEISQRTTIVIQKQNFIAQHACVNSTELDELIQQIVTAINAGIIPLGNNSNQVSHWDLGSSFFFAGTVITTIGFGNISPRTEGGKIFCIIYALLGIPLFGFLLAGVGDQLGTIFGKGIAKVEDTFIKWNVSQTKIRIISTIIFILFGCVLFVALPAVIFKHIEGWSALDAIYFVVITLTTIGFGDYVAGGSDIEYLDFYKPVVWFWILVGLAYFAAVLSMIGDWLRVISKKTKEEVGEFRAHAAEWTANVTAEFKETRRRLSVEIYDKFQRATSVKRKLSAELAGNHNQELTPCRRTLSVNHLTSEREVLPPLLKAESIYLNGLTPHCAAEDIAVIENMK
The experiment in a line: Activation of TREK in depolarized Sprague-Dawley rat DRG neurons assessed as reversal potential of K+ current at 10 uM by whole cell voltage clamp electrophysiological analysis. The procedure, abridged:
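Rat DRG neurons, whole-cell voltage clamp in 3 mM external K⁺. Voltage ramps -20 to -120 mV before and during 10 μM compound. The compound-sensitive current was obtained by subtraction, and its reversal potential was read where it could be resolved (4 cells).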

Test [5] concerns T2, Potassium channel subfamily K member 2 (Homo sapiens), O95069 [I158A].
T2 sequence (whole entry): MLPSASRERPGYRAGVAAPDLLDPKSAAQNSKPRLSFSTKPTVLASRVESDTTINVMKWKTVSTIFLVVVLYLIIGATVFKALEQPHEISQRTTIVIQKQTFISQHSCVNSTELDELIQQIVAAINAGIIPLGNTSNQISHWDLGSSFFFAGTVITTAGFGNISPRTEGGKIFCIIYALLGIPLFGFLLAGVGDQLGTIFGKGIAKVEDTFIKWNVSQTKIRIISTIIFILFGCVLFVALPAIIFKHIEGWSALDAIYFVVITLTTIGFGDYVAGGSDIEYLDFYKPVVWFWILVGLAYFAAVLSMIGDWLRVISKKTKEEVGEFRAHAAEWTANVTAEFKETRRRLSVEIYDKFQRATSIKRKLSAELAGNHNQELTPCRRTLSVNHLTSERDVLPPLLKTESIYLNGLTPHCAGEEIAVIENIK
As to the kind of experiment: Activation of recombinant human TREK1 I158A mutant expressed in HEK293T cells assessed as increase in K+ current amplitude by whole cell voltage clamp electrophysiological analysis. It is filed as cell-based. The procedure, abridged: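 Transiently transfected HEK-293T cells, whole-cell voltage clamp. Held at -60 mV, 500-ms ramp -120 to +60 mV. Pipette (mM) 140 KCl, 5 EGTA, 10 HEPES, pH 7.4; external 145 NaCl, 4 KCl, pH 7.3. Compound diluted from 10 mM DMSO stock and applied extracellularly. Current increase over control fitted to concentration–response curves for EC50.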

Test [6] concerns the target T3, Potassium channel subfamily K member 2 (Homo sapiens) (UniProt O95069).
T3 sequence (whole entry): T2 sequence (whole entry) with A158I
As to the kind of experiment: Activation of recombinant human TREK1 expressed in HEK293T cells assessed as change in probability of open channel by inside-out patch electrophysiological analysis. It is filed as cell-based. The procedure, abridged:
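Inside-out patches from HEK-293T cells expressing human TREK-1 (pEGFP-N1), 10 μM compound. Conductance taken as first open-state amplitude over voltage at -60 or +60 mV.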

Our source for the Activity values is ChEMBL document CHEMBL4354866, “TREK Channel Family Activator with a Well-Defined Structure-Activation Relationship for Pain and Neurogenic Inflammation” (J Med Chem, 2020).

Where a chain is given by its changes, count along the chain named. Calls of active or inactive are those of the source.

Regarding `Cc1ccc2nc(-c3ccc(NC(=O)[C@@H]4CC[C@H](C(=O)O)C4)cc3)sc2c1`, the outcome in the test with Mus musculus [1], in the test on Mus musculus [2] and in the test with Mus musculus [3] was Active. Besides, in test [4], the Activity is -75 mV. Further, the outcome in test [5] and in test [6] was inactive.
